Like-named read-outs stand apart in the source and are kept apart here. Marks after values point to notes of the source that are not given here. Bounds are passed on as bounds.

The test system of assay [1] is MIA PaCa2. Briefly: Cell viability assay. The assay is classed as cell-based, human. Conditions: read-out: IC50 (μM) MIA PaCa2. An outline of the steps: (§1)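 Cells were grown in RPMI-1640 with 10% FBS, pyruvate, HEPES, glutamine and antibiotics at 37°C, 5% CO2, and seeded at 6000 cells/well. After 24 h adherence, half the medium was replaced with serially diluted test compound, 5-fluorouracil, or methanol-containing medium. Exposure lasted 72 h. MTT (5 mg/ml solution) was then added for 3 h at 37°C, formazan dissolved in HCl-acidified isopropanol, and absorbance read at 570 nm.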

For assay [2], the system named is Panc-1. Briefly: Cell viability assay. It counts as cell-based, human. Conditions: read-out: IC50 (μM) Panc-1. An outline of the steps:
as §1

The test system of assay [3] is BxPC-3. Description: Cell viability assay. Conditions: read-out: IC50 (μM) BxPC-3. The assay is classed as cell-based, human. An outline of the steps: as §1
The subject of assay [4] is AsPC-1. Briefly: Cell viability assay. The assay is classed as cell-based, human. Conditions: read-out: IC50 (μM) AsPC-1. An outline of the steps:
as §1

The test system of assay [5] is AsPC-1 cells. Description: Cell cycle analysis by flow cytometry. The settings on record: 48 hours. It counts as cell-based, human. An outline of the steps:
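AsPC-1 cells were trypsinized into 6-well plates and allowed to adhere for 24 h. They were then exposed for 48 h to test compound at 5 or 25 μg/ml, methanol vehicle, medium alone, or 100 nM paclitaxel as positive control. Cells were fixed in ice-cold ethanol (−20°C, 1 h) and stained with propidium iodide plus RNase A (30 min, 37°C) for flow cytometry. Run 3 times.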
For orientation: A flow cytometer gives signals particle by particle.

Assay [6] deals with genomic salmon testes DNA. Description: DNA intercalation assay. It counts as binding. Conditions: for % DNA intercalation: 25 μg/ml, ethidium bromide displacement; for DNA intercalation (in words): 5 and 25 μg/ml. An outline of the steps:
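Genomic salmon testes DNA (0.5 μg) was equilibrated with 1.27 μM ethidium bromide for 30 min at room temperature. Test compound (5 or 25 μg/ml), methanol vehicle, 1 μM doxorubicin (positive control) or 100 μM etoposide (negative control) was added for a further 30 min. Ethidium displacement was read as a fluorescence decrease (ex 340, em 590 nm). Mean of 3 experiments ± standard deviation.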

For assay [7], the target named is topoisomerase II (Homo sapiens, UniProt P11388). Description: Decatenation reaction of kinetoplast DNA. The assay is classed as biochemical. The settings on record: for inhibition at 25 µg/mL: read-out: % Inhibition topoisomeraseII; for topoisomerase II inhibition (in words) / % Inhibition topoisomeraseII: 25 μg/ml; for % Inhibition topoisomeraseII: decatenation of kinetoplast DNA, 30 minutes. An outline of the steps: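 A commercial kit assay was used: 0.2 μg kinetoplast DNA plus 1 U topoisomerase II in ATP/MgCl2/DTT buffer, 20 μl reactions. Test compound was added at 5 or 25 μg/ml (methanol vehicle); 100 μM etoposide in DMSO served as positive control. Reactions ran 30 min at 37°C, were stopped with Sarkosyl loading dye, and resolved on 1% agarose with ethidium bromide. Gel densitometry was used; seven experiments, SEM, Student's t test.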

Assay [8] has as its system Vero. Briefly: Cell viability assay. It counts as cell-based, African green monkey. Conditions: read-out: IC50 (μM) Vero; MTT, 72 hours, n=4 ± SE; normal cell line. An outline of the steps:
as §1

Assay [9] has as its system BxPC-3. Conditions: read-out: IC50 (μM) BxPC-3; ref Li et al ([14]); cited from earlier work.
Assay [10] concerns Panc-1. The settings on record: read-out: IC50 (μM) Panc-1; ref Li et al ([14]); cited from earlier work.
In assay [11] the test system is MIA PaCa2. The settings on record: read-out: IC50 (μM) MIA PaCa2; ref Li et al ([14]); cited from earlier work.
The subject of assay [12] is AsPC-1. The settings on record: read-out: IC50 (μM) AsPC-1; ref Li et al ([14]); cited from earlier work.
The test system of assay [13] is Panc-1, AsPC-1, BxPC-3, and MIA-PaCa2. Briefly: Cell viability assay. The settings on record: read-out: IC50 in all pancreatic cell lines. The assay is classed as cell-based, human. An outline of the steps:
as §1

topoisomerase II, sequence (P11388 whole entry): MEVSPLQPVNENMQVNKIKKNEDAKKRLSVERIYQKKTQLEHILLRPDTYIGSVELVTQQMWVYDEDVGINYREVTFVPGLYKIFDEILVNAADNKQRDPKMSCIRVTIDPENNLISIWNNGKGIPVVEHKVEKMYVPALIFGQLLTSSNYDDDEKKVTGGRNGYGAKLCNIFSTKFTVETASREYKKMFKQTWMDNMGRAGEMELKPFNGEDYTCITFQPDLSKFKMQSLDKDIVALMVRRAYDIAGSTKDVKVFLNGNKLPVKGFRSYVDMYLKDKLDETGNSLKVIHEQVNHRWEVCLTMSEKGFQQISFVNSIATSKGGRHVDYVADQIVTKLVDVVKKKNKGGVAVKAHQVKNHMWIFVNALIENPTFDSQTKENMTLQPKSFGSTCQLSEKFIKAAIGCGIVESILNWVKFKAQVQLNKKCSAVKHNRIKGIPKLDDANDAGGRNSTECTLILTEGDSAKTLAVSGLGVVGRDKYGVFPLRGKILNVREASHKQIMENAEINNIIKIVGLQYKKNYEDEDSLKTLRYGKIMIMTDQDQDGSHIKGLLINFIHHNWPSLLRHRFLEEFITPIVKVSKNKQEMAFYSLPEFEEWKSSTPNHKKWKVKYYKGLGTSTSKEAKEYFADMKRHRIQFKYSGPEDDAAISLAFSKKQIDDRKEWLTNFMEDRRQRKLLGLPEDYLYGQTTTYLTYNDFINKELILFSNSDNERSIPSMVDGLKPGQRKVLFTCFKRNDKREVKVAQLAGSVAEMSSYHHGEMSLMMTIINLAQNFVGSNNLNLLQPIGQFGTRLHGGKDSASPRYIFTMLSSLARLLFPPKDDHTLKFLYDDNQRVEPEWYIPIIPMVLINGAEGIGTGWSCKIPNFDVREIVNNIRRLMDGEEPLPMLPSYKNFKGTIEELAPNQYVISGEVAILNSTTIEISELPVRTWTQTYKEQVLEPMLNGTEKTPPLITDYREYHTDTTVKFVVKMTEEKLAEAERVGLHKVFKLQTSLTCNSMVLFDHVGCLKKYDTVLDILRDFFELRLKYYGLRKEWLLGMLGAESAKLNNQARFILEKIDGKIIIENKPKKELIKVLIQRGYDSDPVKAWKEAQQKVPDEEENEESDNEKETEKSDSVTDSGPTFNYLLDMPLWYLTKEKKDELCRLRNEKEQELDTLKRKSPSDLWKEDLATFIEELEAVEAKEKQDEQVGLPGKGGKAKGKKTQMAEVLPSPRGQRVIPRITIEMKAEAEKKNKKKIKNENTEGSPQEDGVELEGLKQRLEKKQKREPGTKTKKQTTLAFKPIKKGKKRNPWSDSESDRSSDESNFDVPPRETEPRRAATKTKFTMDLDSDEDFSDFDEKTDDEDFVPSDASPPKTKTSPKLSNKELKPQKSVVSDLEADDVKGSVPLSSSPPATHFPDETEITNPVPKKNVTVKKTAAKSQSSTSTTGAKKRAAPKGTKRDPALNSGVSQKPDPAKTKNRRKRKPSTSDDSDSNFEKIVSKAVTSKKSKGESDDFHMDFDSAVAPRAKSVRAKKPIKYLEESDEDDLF

The term IC50 denotes the midpoint of a concentration-inhibition curve. As to `O=c1[nH]cc(F)c(=O)[nH]1` [5-Fluorouracil, 5-fluorouracil, reference compound], the IC50 in assay [1] (Homo sapiens, MIA PaCa-2, 72 h) is 8.31 ± 0.357 µM; in assay [2] (Homo sapiens, PANC-1, 72 h) it was 5.73 ± 0.682 µM; in [3] (Homo sapiens, BXPC-3, 72 h), 5.56 ± 1.64 µM; in [4] (Homo sapiens, ASPC1, 72 h) it was more than 38.4 µM.
A word on the inhibition: it is the drop in the measured response relative to a control, in per cent. As for `CSc1c2c3c(n1C)C(=O)C(=O)C(Cl)=C3NCC2` [Batzelline A], the IC50 in assay [1] (Homo sapiens, MIA PaCa-2, 72 h) was more than 17.7 µM; in assay [2] (Homo sapiens, PANC-1, 72 h) it was more than 17.7 µM; in assay [3] (Homo sapiens, BXPC-3, 72 h), more than 17.7 µM; in assay [4] (Homo sapiens, ASPC1, 72 h), more than 17.7 µM. For the same compound, the Cell cycle arrest entry in [5] (5 μg/ml, data not shown) is “S-phase cell cycle arrest”; in [5] (25 μg/ml), “S phase”. The “% DNA intercalation” value in assay [6] is given as 18%. Further, the “DNA intercalation (in words)” value in assay [6] is given as “no DNA intercalation”. Moreover, the inhibition at 25 µg/mL in assay [7] stood at 58%.
In the case of `CSC1=Nc2c(O)c(O)c(Cl)c3c2=C1CCN=3` [Batzelline B], the IC50 was more than 18.6 µM in assay [1] (MTT, 72 hours, n=4 ± SE); more than 18.6 µM in assay [2] (MTT, 72 hours, n=4 ± SE); more than 18.6 µM in assay [3] (MTT, 72 hours, n=4 ± SE); more than 18.6 µM in assay [4] (MTT, 72 hours, n=4 ± SE); more than 18.6 µM in assay [8]. Besides, the Cell cycle arrest entry is “did not have an effect” in [5] (5 μg/ml, data not shown) and “S phase” in [5] (25 μg/ml). The “% DNA intercalation” value in assay [6] is 21%. For the same compound, the “topoisomerase II inhibition (in words)” value in assay [7] is reported as “significantly inhibited topoisomerase II activity”. Further, the “% Inhibition topoisomeraseII” value in [7] is reported as 63 ^* %.
As to `Nc1ccn([C@@H]2O[C@H](CO)[C@@H](O)C2(F)F)c(=O)n1` [Gemcitabine, gemcitabine], the IC50 is more than 250 µM in [9], 7.2 µM in assay [10], 14.5 µM in assay [11] and more than 250 µM in assay [12].
In the case of `CSc1c2c3c(n1C)C(=O)C(N)=C(Cl)C3=NCC2` [Isobatzelline A], the IC50 was 4.34 ± 0.22 µM in assay [1] (MTT, 72 hours, n=4 ± SE); 9.37 ± 0.536 µM in assay [2] (MTT, 72 hours, n=4 ± SE); 2.39 ± 0.218 µM in assay [3] (MTT, 72 hours, n=4 ± SE); less than 10 µM in assay [13] (MTT, 72 hours); 1.74 ± 0.415 µM in assay [4] (MTT, 72 hours, n=4 ± SE); more than 17.7 µM in assay [8]. In addition, the Cell cycle arrest entry in [5] (5 μg/ml, data not shown) is “S-phase cell cycle arrest”; in [5] (25 μg/ml), “S phase”. Besides, in [6], the “% DNA intercalation” value is reported as 54 ^** %. Moreover, the “DNA intercalation (in words)” value in assay [6] is recorded as “significant intercalation into DNA”. Moreover, the “topoisomerase II inhibition (in words)” value in assay [7] was “significantly inhibited topoisomerase II activity”. In addition, the “% Inhibition topoisomeraseII” value in assay [7] is given as 36 ^* %.
With `Cn1cc2c3c1C(=O)C(N)=C(Cl)C3=NCC2` [Isobatzelline C], the IC50 in assay [1] (Homo sapiens, MIA PaCa-2, 72 h) is 2.34 ± 0.0977 µM; in [2] (Homo sapiens, PANC-1, 72 h) it was 9.98 ± 0.384 µM; in [3] (Homo sapiens, BXPC-3, 72 h), 1.31 ± 0.185 µM; in [13] (Homo sapiens, 72 h) it was less than 10 µM; in assay [4] (Homo sapiens, ASPC1, 72 h) it was 1.72 ± 0.168 µM. In addition, the Cell cycle arrest result in assay [5] (5 μg/ml, data not shown) is listed as “S-phase cell cycle arrest”; in assay [5] (25 μg/ml) it was “S phase”. For the same compound, the “% DNA intercalation” value in assay [6] is listed as 56 ^** %. Also, in assay [7], the inhibition at 25 µg/mL is 27%.
In the case of `CSc1c2ccnc3c2c(n1C)C(=O)C(N)=C3Cl` [Isobatzelline D], the IC50 in assay [1] (MTT, 72 hours, n=4 ± SE) was 2.67 ± 0.295 µM; in [2] (MTT, 72 hours, n=4 ± SE) it was 5.72 ± 0.253 µM; in [3] (MTT, 72 hours, n=4 ± SE), 1.48 ± 0.18 µM; in assay [13] (MTT, 72 hours), less than 10 µM; in [4] (MTT, 72 hours, n=4 ± SE), 1.48 ± 0.187 µM; in assay [8], 15.7 ± 1.17 µM. In addition, the Cell cycle arrest entry in [5] (5 μg/ml, data not shown) was “S-phase cell cycle arrest”; in assay [5] (25 μg/ml), “S phase”. The “% DNA intercalation” value in [6] was 47 ^** %. Further, the “% Inhibition topoisomeraseII” value in [7] is 26%.
For `Cn1cc2ccnc3c2c1C(=O)C(N)=C3Cl` [Isobatzelline E], the 50% inhibitory concentration (IC50) in assay [1] (MTT, 72 hours, n=4 ± SE) is more than 21.5 µM; in assay [2] (MTT, 72 hours, n=4 ± SE), more than 21.5 µM; in [3] (MTT, 72 hours, n=4 ± SE) it was more than 21.5 µM; in assay [4] (MTT, 72 hours, n=4 ± SE) it was more than 21.5 µM; in [8] it was more than 21.5 µM. Also, in assay [5] (5 μg/ml, data not shown), the Cell cycle arrest result was “did not have an effect”. Moreover, in assay [6], the “DNA intercalation (in words)” value is recorded as “significant intercalation into DNA”. Moreover, the “topoisomerase II inhibition (in words)” value in [7] is “significantly inhibited topoisomerase II activity”. The “% Inhibition topoisomeraseII” value in assay [7] is 95 ^* %.
As to `N=C1C(Cl)=C(N)C(=O)c2[nH]cc(C(O)CO)c21` (centres unmarked) [Secobatzelline A], the IC50 is 5.63 ± 0.739 µM in assay [1] (Homo sapiens, MIA PaCa-2, 72 h); 10.4 ± 1.16 µM in assay [2] (Homo sapiens, PANC-1, 72 h); 4.09 ± 0.146 µM in [3] (Homo sapiens, BXPC-3, 72 h); less than 10 µM in assay [13] (Homo sapiens, 72 h); 3.62 ± 0.801 µM in assay [4] (Homo sapiens, ASPC1, 72 h). The Cell cycle arrest result in assay [5] (5 μg/ml, data not shown) is recorded as “S-phase cell cycle arrest”; in assay [5] (25 μg/ml), “S phase”. Also, the “DNA intercalation (in words)” value in assay [6] is recorded as “significant intercalation into DNA”. Moreover, in assay [7], the “topoisomerase II inhibition (in words)” value is “significantly inhibited topoisomerase II activity”. Besides, the inhibition at 25 µg/mL in assay [7] worked out at 61%.
With `NC1=C(Cl)C(=O)c2c(C(O)CO)c[nH]c2C1=O` (centres unmarked) [Secobatzelline B], the IC50 in assay [1] (Homo sapiens, MIA PaCa-2, 72 h) was more than 19.5 µM; in [2] (Homo sapiens, PANC-1, 72 h), 17.4 ± 0.281 µM; in assay [3] (Homo sapiens, BXPC-3, 72 h), more than 19.5 µM; in assay [4] (Homo sapiens, ASPC1, 72 h) it was more than 19.5 µM. Also, the Cell cycle arrest entry is on record as “did not have an effect” in assay [5] (5 μg/ml, data not shown) and “S phase” in assay [5] (25 μg/ml). Also, the “DNA intercalation (in words)” value in assay [6] is listed as “no DNA intercalation”. Also, the “topoisomerase II inhibition (in words)” value in assay [7] is listed as “no DNA intercalation or topoisomerase II inhibition”. The inhibition at 25 µg/mL in assay [7] is 13%.

The values are drawn from publication PMC3031457 (Anti-cancer drugs, 2009).
